Experimental data published in ChEMBL document CHEMBL1921744, “Lipophosphonoxins: new modular molecular structures with significant antibacterial properties” (J Med Chem, 2011).
Values after ≈ are worked out from the molar mass of the structure shown. Active and inactive are the calls of the source. No cut-off for these calls is given here.

Tests used:
[1] = test system: Mycobacterium tuberculosis; experiment: Antimycobacterial activity against drug-susceptible Mycobacterium tuberculosis; assay type: functional
Escherichia coli [2] = experiment: Antibacterial activity against permeabilized Escherichia coli DH5[alpha] assessed as log reduction of colony forming unit at 1 mM; assay type: functional, organism-based
Method in brief: (§1)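 Competent (permeabilized) E. coli DH5α cells were mixed with 5 ng pUC18 (ampR) and serially diluted compound or buffer only. Steps: 30 min on ice, heat shock at 42 °C for 90 s, 5 min on ice, then LB without antibiotic for 1 h at 37 °C with shaking. Plated on LB agarose with ampicillin 100 μg/mL overnight at 37 °C. Colonies counted against the no-compound control.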

Bacillus subtilis = settings: at 0.2 mM
Staphylococcus aureus [3] = experiment: Antibacterial activity against Staphylococcus aureus infected in mouse; assay type: functional
Staphylococcus aureus [4] = experiment: Antibacterial activity against methicillin-resistant Staphylococcus aureus SR3637; assay type: functional
Enterococcus faecium [5] = experiment: Antibacterial activity against Enterococcus faecium ATCC 19434; assay type: functional
Method in brief: (§2)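 Incubation 24/48 h at 37 °C. MIC read as the lowest concentration inhibiting growth. MBC determined by transferring 10 μL from wells onto blood agar, taken as the lowest concentration with no visible growth.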

Enterococcus faecalis [6] = experiment: Antibacterial activity against vancomycin-resistant Enterococcus faecalis SR7914; assay type: functional
Enterococcus faecalis [7] = experiment: Antibacterial activity against Enterococcus faecalis ATCC 29212; assay type: functional
Enterococcus faecium [8] = experiment: Antibacterial activity against vancomycin-resistant Enterococcus faecium SR7917; assay type: functional
Staphylococcus aureus [9] = experiment: Antibacterial activity against methicillin-sensitive Staphylococcus aureus ATCC 29213; assay type: functional; method in brief: as §2
[10] = target: T1, Phospho-N-acetylmuramoyl-pentapeptide-transferase (Mycobacterium tuberculosis, UniProt P9WMW7); experiment: Inhibition of Mycobacterium tuberculosis MraY translocase
T1 sequence (P9WMW7 whole entry): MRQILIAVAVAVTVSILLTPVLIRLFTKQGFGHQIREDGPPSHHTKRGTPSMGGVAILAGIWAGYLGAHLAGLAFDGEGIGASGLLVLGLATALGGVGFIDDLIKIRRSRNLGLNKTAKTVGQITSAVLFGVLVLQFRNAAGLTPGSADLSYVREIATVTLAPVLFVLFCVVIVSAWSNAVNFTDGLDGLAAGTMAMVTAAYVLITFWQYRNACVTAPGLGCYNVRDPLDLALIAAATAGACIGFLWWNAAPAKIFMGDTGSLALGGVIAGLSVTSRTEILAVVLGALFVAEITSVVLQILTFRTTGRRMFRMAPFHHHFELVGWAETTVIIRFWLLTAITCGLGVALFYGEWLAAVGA

[11] = Cytotoxicity against human Erythroid progenitor cells assessed as cell viability after 48 hrs by CellTiter-blue assay; assay type: cell-based
Method in brief: (§3)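 Normal human erythroid progenitor cells, expanded from umbilical cord blood, plated at 25000 cells/well immediately before compound addition (added as a 5× predilution in culture medium). Viability by CellTiter-Blue fluorescence 48 h after addition, normalized to untreated cells set as 100%.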

Pseudomonas aeruginosa = experiment: Antibacterial activity against Pseudomonas aeruginosa after 24 to 48 hrs by microdilution method; assay type: functional; method in brief: as §2
[12] = Induction of apoptosis in human Erythroid progenitor cells assessed as caspase 3/7 activation after 4 hrs by Caspase-Glo 3/7 assay
Method in brief: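 Cord-blood-derived human erythroid progenitor cells plated at 25000 cells/well and exposed to compound prediluted in medium. Caspase 3/7 activation read by Caspase-Glo 3/7 luminescence 4 h after addition, normalized to untreated control cells set as 100%.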

Enterococcus faecalis [13] = experiment: Antibacterial activity against Enterococcus faecalis CCM 4224 after 24 to 48 hrs by microdilution method; assay type: functional; method in brief: as §2
Escherichia coli [14] = experiment: Antibacterial activity against permeabilized Escherichia coli DH5[alpha] assessed as log reduction of colony forming unit at 10 uM; assay type: functional, organism-based; method in brief: as §1
[15] = Cytotoxicity against human Erythroid progenitor cells assessed as maximum safe concentration after 48 hrs by CellTiter-blue assay; assay type: cell-based; settings: read-out: Activity; method in brief: as §3
Escherichia coli [16] = experiment: Antibacterial activity against permeabilized Escherichia coli DH5[alpha] assessed as cell killing at 25 uM; assay type: functional; method in brief: as §1
Streptococcus agalactiae = experiment: Antibacterial activity against Streptococcus agalactiae after 24 to 48 hrs by microdilution method; assay type: functional; method in brief: as §2
Escherichia coli [17] = experiment: Antibacterial activity against Escherichia coli after 24 to 48 hrs by microdilution method; assay type: functional; method in brief: as §2

Compound: CO[C@@H]1[C@@H](OC)[C@H](C)O[C@@H](OC(=O)C[C@@H](C)CC(=O)O[C@@H](CCCCCCCCCCCC(C)C)CC(=O)O[C@H]2CN(C)[C@@H]([C@H](O[C@@H]3O[C@H](CN)[C@@H](O)[C@H]3O)[C@H]3O[C@@H](n4ccc(=O)[nH]c4=O)[C@H](O)[C@@H]3O)C(=O)N(C)[C@@H]2C(=O)O)[C@@H]1OC [CAPRAZAMYCIN B]
- MIC [1]: 3.13 µg/mL (≈ 2.7 µM)

Compound: O=c1ccn([C@@H]2O[C@H](COP(=O)(O)CCN3C[C@@H](O)[C@H](O)C3)[C@@H](O)[C@H]2O)c(=O)[nH]1
- Activity (Escherichia coli [2]): inactive

Compound: Cetyltrimethylammonium bromide
- inhibition (Bacillus subtilis): Active

Compound: CC(C)C[C@H](NC(=O)[C@@H](NC(=O)N[C@H](C(=O)O)C(C)C)[C@@H]1CCNC(=N)N1)C(=O)NCCCN[C@H](C(=O)O)[C@H](O[C@@H]1O[C@H](CN)[C@@H](O)[C@H]1O)[C@H]1O[C@@H](n2ccc(=O)[nH]c2=O)[C@H](O)[C@@H]1O [MURAMYCIN D2]
- ED50 (Staphylococcus aureus [3]): 1.1 mg/kg
- MIC (Staphylococcus aureus [4]): > 64 µg/mL
- MIC (Enterococcus faecium [5]): > 64 µg/mL
- MIC (Enterococcus faecalis [6]): > 64 µg/mL
- MIC (Enterococcus faecalis [7]): > 64 µg/mL
- MIC (Enterococcus faecium [8]): > 64 µg/mL
- MIC (Staphylococcus aureus [9]): > 64 µg/mL

Compound: CC(C)CCCCCCCC(CC(=O)O[C@H]1CN(C)[C@@H]([C@H](O[C@@H]2O[C@H](CN)[C@@H](O)[C@H]2OS(=O)(=O)O)[C@H]2O[C@@H](n3ccc(=O)[nH]c3=O)[C@H](O)[C@@H]2O)C(=O)N(C)[C@@H]1C(=O)O)OC(=O)CC(C)CC(=O)O (stereo not given in full) [LIPOSIDOMYCIN B]
- IC50 [10]: 49.1 nM

Compound: CCCCCCCCCCCCCCCCCCCCOP(=O)(CCN1C[C@@H](O)[C@H](O)C1)OC[C@H]1O[C@@H](n2ccc(=O)[nH]c2=O)[C@H](O)[C@@H]1O (stereo not given in full)
- IC50 [11]: 31 µg/mL (≈ 43.2 µM)
- MIC (Pseudomonas aeruginosa): > 200 µg/mL
- Activity [12]: Non-toxic
- MIC (Enterococcus faecalis [13]): 100 µg/mL (≈ 139 µM)
- Activity (Escherichia coli [14]): Active
- MNTC at 48 h [15]: 15.6 µg/mL
- Activity (Escherichia coli [16]): 90%
- MIC (Streptococcus agalactiae): 6.25 µg/mL (≈ 8.71 µM)
- MIC (Escherichia coli [17]): > 200 µg/mL
